Measured values published in ChEMBL document CHEMBL1811814, “Synthesis and evaluation of indole, pyrazole, chromone and pyrimidine based conjugates for tumor growth inhibitory activities--development of highly efficacious cytotoxic agents” (Eur J Med Chem, 2010).

How the values were obtained:
Type in all cases: functional
U-251 [1] = assay: Growth inhibition of human U251 cells
A498 = assay: Growth inhibition of human A498 cells assessed tumor cell growth at 10^-5 M; design: scale not given: the % may be the effect or the level left
Outline: (§1)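 NCI 60-human-tumor-cell-line panel screen. Each compound was tested at a single concentration of 10^-5 M, and percent growth of tumor cells was recorded for each cell line. Growth inhibition was expressed from these percent-growth values.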

OVCAR-4 = assay: Growth inhibition of human OVCAR4 cells assessed tumor cell growth at 10^-5 M; design: scale not given: the % may be the effect or the level left; outline: as §1
MDA-MB-231 = assay: Growth inhibition of human MDA-MB-231 cells assessed tumor cell growth at 10^-5 M; design: scale not given: the % may be the effect or the level left; outline: as §1
Malme-3M [2] = assay: Growth inhibition of human MALME-3M cells
HOP-62 = assay: Growth inhibition of human HOP62 cells
MOLT-4 = assay: Growth inhibition of human MOLT4 cells assessed tumor cell growth at 10^-5 M; design: scale not given: the % may be the effect or the level left; outline: as §1
IGROV-1 = assay: Growth inhibition of human IGROV1 cells
Outline: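 Follow-up panel testing at five concentrations (10^-4, 10^-5, 10^-6, 10^-7 and 10^-8 M) across the 60 human tumor cell lines. GI50 was obtained for each line from the concentration-response data, with the panel average GI50 also reported.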

OVCAR-5 [3] = assay: Growth inhibition of human OVCAR5 cells assessed tumor cell growth at 10^-5 M; design: scale not given: the % may be the effect or the level left; outline: as §1
DU-145 = assay: Growth inhibition of human DU145 cells assessed tumor cell growth at 10^-5 M; design: scale not given: the % may be the effect or the level left; outline: as §1
UACC-62 [4] = assay: Growth inhibition of human UACC62 cells assessed tumor cell growth at 10^-5 M; design: scale not given: the % may be the effect or the level left
Outline: (§2)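 Single-dose screen at 10^-5 M across the 60 human tumor cell line panel, run to NCI standards. The value is the percent growth of each cell line in the presence of compound. Compounds active at this dose moved on to five-concentration testing (10^-4 to 10^-8 M).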

M14 = assay: Growth inhibition of human M14 cells assessed tumor cell growth at 10^-5 M; design: scale not given: the % may be the effect or the level left; outline: as §1
OVCAR-5 [5] = assay: Growth inhibition of human OVCAR5 cells
HCT-116 [6] = assay: Growth inhibition of human HCT116 cells
K562 = assay: Growth inhibition of human K562 cells
SF-268 = assay: Growth inhibition of human SF268 cells
OVCAR-3 [7] = assay: Growth inhibition of human OVCAR3 cells assessed tumor cell growth at 10^-5 M; design: scale not given: the % may be the effect or the level left; outline: as §1
LOX IMVI = assay: Growth inhibition of human LOXIMVI cells
786-0 = assay: Growth inhibition of human 786-0 cells
SK-OV-3 [8] = assay: Growth inhibition of human SKOV3 cells assessed tumor cell growth at 10^-5 M; design: scale not given: the % may be the effect or the level left; outline: as §1
KM12 = assay: Growth inhibition of human KM12 cells assessed tumor cell growth at 10^-5 M; design: scale not given: the % may be the effect or the level left; outline: as §1
SK-MEL-2 = assay: Growth inhibition of human SK-MEL-2 cells
OVCAR-3 [9] = assay: Growth inhibition of human OVCAR3 cells
SR = assay: Growth inhibition of human SR cells assessed tumor cell growth at 10^-5 M; design: scale not given: the % may be the effect or the level left; outline: as §2
NCI-H322M = assay: Growth inhibition of human NCI-H322M cells assessed tumor cell growth at 10^-5 M; design: scale not given: the % may be the effect or the level left; outline: as §1
HT-29 = assay: Growth inhibition of human HT-29 cells assessed tumor cell growth at 10^-5 M; design: scale not given: the % may be the effect or the level left; outline: as §1
SW-620 = assay: Growth inhibition of human SW620 cells assessed tumor cell growth at 10^-5 M; design: scale not given: the % may be the effect or the level left; outline: as §2
A549 = assay: Growth inhibition of human A549 cells
TK-10 [10] = assay: Growth inhibition of human TK10 cells
MCF7 = assay: Growth inhibition of human MCF7 cells assessed tumor cell growth at 10^-5 M; design: scale not given: the % may be the effect or the level left; outline: as §1
HCT-116 [11] = assay: Growth inhibition of human HCT116 cells assessed tumor cell growth at 10^-5 M; design: scale not given: the % may be the effect or the level left; outline: as §1
Malme-3M [12] = assay: Growth inhibition of human MALME-3M cells assessed tumor cell growth at 10^-5 M; design: scale not given: the % may be the effect or the level left; outline: as §1
SN12C = assay: Growth inhibition of human SN12C cells
NCI/ADR-RES = assay: Growth inhibition of human NCI/ADR-RES cells
BT-549 = assay: Growth inhibition of human BT549 cells assessed tumor cell growth at 10^-5 M; design: scale not given: the % may be the effect or the level left; outline: as §1
SF-295 = assay: Growth inhibition of human SF295 cells assessed tumor cell growth at 10^-5 M; design: scale not given: the % may be the effect or the level left; outline: as §1
[13] = Growth inhibition of human […] cells assessed tumor cell growth at 10^-5 M; design: scale not given: the % may be the effect or the level left; outline: as §1
HL-60(TB) = assay: Growth inhibition of human HL-60(TB) cells
HCT-15 = assay: Growth inhibition of human HCT15 cells
TK-10 [14] = assay: Growth inhibition of human TK10 cells assessed tumor cell growth at 10^-5 M; design: scale not given: the % may be the effect or the level left; outline: as §2
U-251 [15] = assay: Growth inhibition of human U251 cells assessed tumor cell growth at 10^-5 M; design: scale not given: the % may be the effect or the level left; outline: as §2
UACC-62 [16] = assay: Growth inhibition of human UACC62 cells
PC-3 = assay: Growth inhibition of human PC3 cells assessed tumor cell growth at 10^-5 M; design: scale not given: the % may be the effect or the level left; outline: as §1
SNB-19 = assay: Growth inhibition of human SNB19 cells assessed tumor cell growth at 10^-5 M; design: scale not given: the % may be the effect or the level left; outline: as §2
MDA-MB-435 = assay: Growth inhibition of human MDA-MB-435 cells
SK-MEL-5 = assay: Growth inhibition of human SK-MEL-5 cells
NCI-H23 = assay: Growth inhibition of human NCI-H23 cells
SK-OV-3 [17] = assay: Growth inhibition of human SKOV3 cells
[18] = Growth inhibition of human Hs 578T cells
[19] = read-out: LC50 (the source's name)

CC1=NN(c2cccc(Cl)c2)C(=O)/C1=C\c1c(O)ccc2ccccc12
GI50 (U-251 [1]): 40.7 µM
CC50 (U-251 [1]; [19]): > 100 µM
Activity (A498): 107.38%
Activity (OVCAR-4): -66.84%
Activity (MDA-MB-231): 4.08%
GI50 (Malme-3M [2]): 29.5 µM
CC50 (Malme-3M [2]; [19]): > 100 µM
GI50 (HOP-62): 31.6 µM
CC50 (HOP-62; [19]): > 100 µM
Activity (MOLT-4): 44.19%
GI50 (IGROV-1): 26.9 µM
CC50 (IGROV-1; [19]): > 100 µM
Activity (OVCAR-5 [3]): 16.91%
Activity (DU-145): 35.43%
Activity (UACC-62 [4]): 82.71%
Activity (M14): 18.24%
GI50 (OVCAR-5 [5]): > 100 µM
CC50 (OVCAR-5 [5]; [19]): > 100 µM
GI50 (HCT-116 [6]): > 100 µM
CC50 (HCT-116 [6]; [19]): > 100 µM
GI50 (K562): 44.6 µM
CC50 (K562; [19]): > 100 µM
GI50 (SF-268): 97.7 µM
CC50 (SF-268; [19]): > 100 µM
Activity (OVCAR-3 [7]): 63.18%
GI50 (LOX IMVI): > 100 µM
CC50 (LOX IMVI; [19]): > 100 µM
GI50 (786-0): 21.3 µM
CC50 (786-0; [19]): > 100 µM
Activity (SK-OV-3 [8]): 28.27%
Activity (KM12): 21.17%
GI50 (SK-MEL-2): 21.8 µM
CC50 (SK-MEL-2; [19]): > 100 µM
GI50 (OVCAR-3 [9]): 58.8 µM
CC50 (OVCAR-3 [9]; [19]): > 100 µM
Activity (SR): 29.7%
Activity (NCI-H322M): 84.08%
Activity (HT-29): 13.48%
Activity (SW-620): 30.97%
GI50 (A549): > 100 µM
CC50 (A549; [19]): > 100 µM
GI50 (TK-10 [10]): 34.6 µM
CC50 (TK-10 [10]; [19]): > 100 µM
Activity (MCF7): 3.07%
Activity (HCT-116 [11]): 8.69%
Activity (Malme-3M [12]): 58.97%
GI50 (SN12C): > 100 µM
CC50 (SN12C; [19]): > 100 µM
GI50 (NCI/ADR-RES): > 100 µM
CC50 (NCI/ADR-RES; [19]): > 100 µM
Activity (BT-549): 90.21%
Activity (SF-295): 25.62%
Activity [13]: 96.44%
GI50 (HL-60(TB)): > 100 µM
CC50 (HL-60(TB); [19]): > 100 µM
GI50 (HCT-15): > 100 µM
CC50 (HCT-15; [19]): > 100 µM
Activity (TK-10 [14]): 17.23%
Activity (U-251 [15]): -10.7%
GI50 (UACC-62 [16]): 39.8 µM
CC50 (UACC-62 [16]; [19]): > 100 µM
Activity (PC-3): 33.03%
Activity (SNB-19): 31.43%
GI50 (MDA-MB-435): > 100 µM
CC50 (MDA-MB-435; [19]): > 100 µM
GI50 (SK-MEL-5): > 100 µM
CC50 (SK-MEL-5; [19]): > 100 µM
GI50 (NCI-H23): > 100 µM
LC50 (concentration killing 50% of cells) (NCI-H23): > 100 µM
GI50 (SK-OV-3 [17]): 26.3 µM
CC50 (SK-OV-3 [17]; [19]): > 100 µM
GI50 [18]: 32.3 µM
CC50 [18, 19]: > 100 µM
